The data set in a line: Toxicity liver stage against HepG2, at 10uM. Type of data set: cell-based. More on the design: test concentration 10 uM, cell line HepG2-A16-CD81EGFP. The settings on record: human, HepG2-A16-CD81EGFP cells; read-out: INHIBITION
The method, boiled down:
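Uninfected HepG2-A16-CD81EGFP cells, 3 × 10^3 per well, 1536-well, plated on prespotted compound at 10 μM final, parasite-free screening media added to match infected plates; puromycin 10 μM positive, DMSO 0.5% negative; run in parallel with 48 h PbLuc assay at 37 °C, 5% CO2; viability by CellTiter-Glo luminescence, normalized to controls.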
With `COc1ccc2c(c1)nc1n2[C@@H](CN(C2CCC2)C2CCC2)COC1`, the cytotoxicity at 10 µM was determined as 5.96%. Regarding `O=S(=O)(NCC1(O)CCOc2ccccc21)c1ccccc1F` (stereo unspecified), the cytotoxicity at 10 µM was 7.22%.

As for `Cc1nccn1-c1ccc(=O)n(CCNC(=O)c2ccncc2)n1`, the cytotoxicity at 10 µM is -3.18%. On to `Cn1c(C(F)(F)F)nn(CCNC(=O)c2ccccn2)c1=O`, for which the cytotoxicity at 10 µM is -1.4%. As for `CC(=O)N1CC[C@@H](N2CCN(C)CC2)[C@@H]1Cc1ccccc1`, the cytotoxicity at 10 µM is 9.04%. For `CCC(C)Nc1ccc2c(c1)C1(CCOCC1)C(=O)N2c1ccccc1` (stereo unspecified), the cytotoxicity at 10 µM was determined as 8.7%. As for `CC(C)C(=O)N1CCCC2(CCCN2Cc2cccnc2)C1` (stereo unspecified), the figure is 5.22%. For the molecule `CO[C@@H]1CCN(S(=O)(=O)c2cn(C)cn2)[C@H]1Cc1ccccc1`, the cytotoxicity at 10 µM is 7.13%. As for `Cc1ccc(S(=O)(=O)NC2=NCN(CCc3cccs3)CN2)cc1`, the figure is 4.77%; as for `CSc1ncnc(NCc2cccs2)c1C#N`, -0.277%; as for `Cc1cc(C(=O)N2CCN(c3ncc4c(n3)CCOC4)CC2)sc1C`, 0.794%. The same measure for `NC(=O)c1cnn2c(C3CCCN(C4CCOCC4)C3)ccnc12` (stereo unspecified): 4.34%.

For the molecule `COc1ccc(C(C)NCc2ccsc2)cc1Cn1cccn1` (stereo unspecified), the cytotoxicity at 10 µM turned out to be 7.86%. Take `CC(C)(CNC(=O)C1(c2ccccc2)CCOCC1)C(=O)O`: the cytotoxicity at 10 µM amounted to 1.25%. `Cc1ccc(OCc2cccc(C(=O)N(C)C(C)CC#N)c2)cn1` (stereo unspecified): the cytotoxicity at 10 µM was 6.36%. As for `Cc1nc(NS(=O)(=O)c2ccc(F)c(Br)c2)no1`, the figure is 6.04%; as for `CCC(C(=O)NCCc1coc(-c2ccc(C)cc2)n1)N(C)C` (stereo unspecified), -1.13%; as for `O=C(OCC1CCCN(C(=O)c2ccccc2)C1)c1cscn1` (stereo unspecified), -9.92%. As for `O=C(c1cccc(NCCOc2ccc(F)cc2)c1)N1CCOCC1`, the figure is 7.43%; as for `CC(C)(NC(=O)CCc1ccco1)c1ccc2c(c1)OCCO2`, 1.44%; as for `CC(CN1CCOCC1)NC(=O)NCc1cccs1` (stereo unspecified), -15.9%.

Take `N#CCSCCCN1CCN(C(=O)c2cccc(Cl)c2)CC1`: the cytotoxicity at 10 µM is -161%.

As for `CC(=O)NCCNC(=O)c1ccc(C)c(-n2cccc2)c1`, the cytotoxicity at 10 µM was -2.04%. On to `CC(c1nc(C2CC2)no1)N1CCN(CC(=O)N2CCOCC2)CC1` (stereo unspecified), for which the cytotoxicity at 10 µM came to 6.75%. Regarding `O=C(CN1CCOC(Cn2cccn2)C1)Nc1cccnc1` (stereo unspecified), the cytotoxicity at 10 µM was 10.7%.

Turning to `Cc1noc(CNC(=O)N2CCN(c3nc(C)c(C)s3)CC2)n1`, the cytotoxicity at 10 µM was -19.5%.

On to `Cc1cc(C)c(CNC(=O)NC2COc3ccccc3C2)c(=O)[nH]1` (stereo unspecified), for which the cytotoxicity at 10 µM was -13.8%. As for `O=C(Nc1ccn(Cc2cccc3cccnc23)n1)C1COCCO1` (stereo unspecified), the cytotoxicity at 10 µM came out at 5.18%.

Regarding `Cc1nc2scc(C)n2c1CNc1ccc(C(=O)O)cc1`, the cytotoxicity at 10 µM was 7.05%. As for `Cc1cc(F)c2c(c1)CCCN2C(=O)c1cncc(Br)c1`, the figure is 1.25%; as for `CCN(CC)C(=O)c1cccc(Cn2nc(C)cc2C)c1`, -5.93%.

In the case of `CN(CC(=O)NCC(C)(C)c1ccc2c(c1)OCO2)c1cnccn1`, the cytotoxicity at 10 µM was -7.5%. As for `CCOC(=O)C1CCN(CCCc2nnnn2-c2ccccc2)CC1`, the figure is 0.462%; as for `Cc1ccc(CNC(=O)NCc2ccco2)s1`, 3.47%. Regarding `CC(C)Oc1cccc(CC(=O)N(CC(N)=O)C2CCCC2)c1`, the cytotoxicity at 10 µM was -2.09%.

As to `COc1cc(N2C[C@H](OCc3cccnc3)[C@H]3OCCC[C@H]32)ncn1`, the cytotoxicity at 10 µM worked out at 4.13%. For the molecule `CC1(C)OC(=O)N(CCCOc2ccc(F)cc2)C1=O`, the cytotoxicity at 10 µM was 0.17%.

Take `CCN(CC)C(=O)Cn1cc(C(=O)NCCc2scnc2C)nn1`: the cytotoxicity at 10 µM was -4.47%. As for `O=C(Cc1ccccn1)N1CCCC(c2nccn2CC2CCC2)C1` (stereo unspecified), the figure is -2.11%. As for `CCc1cc(N(C)Cc2ccncn2)n2nccc2n1`, the figure is 3.61%. In the case of `CN(Cc1n[nH]c2c1CCCC2)c1nc2c(c(=O)[nH]1)CCNCC2`, the cytotoxicity at 10 µM was -20.1%.

For `CN(C)CCO[C@H]1C[C@@H](O)C12CCN(c1ncccc1Cl)CC2`, the cytotoxicity at 10 µM was 5.37%. As for `CN(CCc1cn[nH]c1)Cc1nc(Cc2cccc(C(F)(F)F)c2)no1`, the figure is 0.361%; as for `O=C(c1ccncc1)N1CCC(Oc2cccc(C(F)(F)F)c2)CC1`, 14.1%; as for `COC(=O)c1cc(NC(=O)NCC2CCS(=O)(=O)C2)ccc1Cl` (stereo unspecified), 2.57%. As for `COCCN(C)C[C@@H]1CN(C(=O)c2cccc(Cl)c2)C[C@@H]1CO`, the figure is -16.7%. For the molecule `CSc1cccc(CN(C)C(=O)CN2CCN(c3ncccn3)CC2)c1`, the cytotoxicity at 10 µM was 4.64%.

`CC(C)CC(O)C1CCN(Cc2ccc(N(C)C)nc2)CC1` (stereo unspecified): the cytotoxicity at 10 µM was 1.75%. For the molecule `COc1cc(F)c(C(=O)N2C[C@@H](CN(C)CCO)[C@@H](CO)C2)c(F)c1`, the cytotoxicity at 10 µM was -1.53%. Take `CCCOc1ccc(C(=O)N[C@@H]2CCNC[C@H]2O)cc1Cl`: the cytotoxicity at 10 µM is -10.4%. As for `Cc1noc(C)c1CN1CCC(c2nnc(Cn3cccn3)n2C)CC1`, the figure is 3.82%.

As to `COCc1nnc(C(=O)N2CC(N3CCCCC3)C2)o1`, the cytotoxicity at 10 µM is -3.57%. As for `COCC[C@]1(O)CCN(Cc2nc(C)cs2)C[C@H]1C`, the cytotoxicity at 10 µM worked out at 10.5%. The same measure for `Cc1ccnn1CC(=O)N1CCN(C2CCc3ccccc3C2)CC1` (stereo unspecified): -131%; for `Cc1ccc2c(c1)c(CNC(=O)C1CCCN(CC(N)=O)C1)nn2C` (stereo unspecified): -17.9%. On to `CC(C)COc1ccccc1CN(C)C(=O)c1cc(=O)[nH]c(=O)[nH]1`, for which the cytotoxicity at 10 µM turned out to be 2.05%.

Take `Cc1nc[nH]c1CN1CCn2nc(CN3CC[C@H](F)C3)cc2C1`: the cytotoxicity at 10 µM came to 5.01%. `Cc1noc(-c2ccnc(N3CCN(C4CCOCC4)CC3)c2)n1`: the cytotoxicity at 10 µM is 1.83%. Consider `c1nc(N2CCCC2Cn2cncn2)c2sccc2n1` (stereo unspecified), for which the cytotoxicity at 10 µM is -9.19%. As for `CN(Cc1ccccc1)CC(O)Cn1cnc2sccc2c1=O` (stereo unspecified), the figure is -6.54%; as for `CNC(=O)NCc1nn(-c2ccccc2)c2c1CCC2`, -10.8%; as for `COCCc1noc(CN2CCCCC2Cn2cncn2)n1` (stereo unspecified), -1.9%.

`Cc1nc(CN2CCCC2c2c(C)nn(C)c2Cl)no1` (stereo unspecified): the cytotoxicity at 10 µM was found to be 1.85%.

Take `Cc1cc(C)c2[nH]c(C)c(CC(=O)N(C)CCN(C)C)c2c1`: the cytotoxicity at 10 µM was found to be 2.49%.

With `COCCN1C(=O)CCC12CCC(NCc1nccs1)CC2` (stereo unspecified), the cytotoxicity at 10 µM came out at 7.01%. Take `O=C(C1CC1)N1CCC[C@]2(C[C@@H](OCc3ccncc3)CO2)C1`: the cytotoxicity at 10 µM was determined as 6.46%.

Consider `Cn1cccc1C(=O)N1CCN(Cc2cccnc2)c2ncccc2C1`, for which the cytotoxicity at 10 µM turned out to be 10.9%. In the case of `CNC(=O)[C@H]1C[C@H]2OCC[C@H]2N(CC2CC2)C1`, the cytotoxicity at 10 µM amounted to 4.17%. Take `Cc1nc(CN2CCO[C@H]3[C@H](OCC(=O)N(C)C)CC[C@@H]32)cs1`: the cytotoxicity at 10 µM is 0.129%.

As to `CN(Cc1cccnc1)C1COC2(CCN(Cc3nccs3)CC2)C1` (stereo unspecified), the cytotoxicity at 10 µM is 6.37%.

For the molecule `CN(Cc1cncnc1)[C@@H]1CN(Cc2ccco2)C[C@@H]2CCCO[C@@H]21`, the cytotoxicity at 10 µM is -1.6%.

The values above are taken from ChEMBL document CHEMBL4513216, “Probing the Open Global Health Chemical Diversity Library for Multistage-Active Starting Points for Next-Generation Antimalarials” (ACS Infect Dis, 2020).
